{"source": "paper PMC3999706", "about": "(Biochemistry, 2013)", "key": {"Ferrous Ns H-NOX": {"biological_target": "Ferrous Ns H-NOX", "conditions": "ref [5], cited from earlier work"}, "Fe(II) Vc H-NOX [1]": {"test_system": "Fe(II) Vc H-NOX", "test": "Stopped-flow kinetics and affinity of gaseous ligand binding to Fe", "design": "species or system Vibrio cholerae", "conditions": "for koff / pKd: Fe(II) Vc H-NOX, NO: 6c complex; for koff: displacement method; for pKd: calculated from kon and koff; for koff of 5c Vc H-NOX-NO complex, fast phase / koff of 5c Vc H-NOX-NO complex, slow phase: displacement with CO/dithionite"}, "sGC": {"biological_target": "sGC", "conditions": "6c complex, ref [5], cited from earlier work"}, "Fe(III) Vc H-NOX": {"biological_target": "Fe(III) Vc H-NOX (Vibrio cholerae, UniProt Q9KLM3)", "test": "biochemical", "type": "binding"}, "Fe(II) Ns H-NOX": {"test_system": "Fe(II) Ns H-NOX", "conditions": "ref [14]; cited from earlier work"}, "Fe(II) Vc H-NOX [2]": {"test_system": "Fe(II) Vc H-NOX", "test": "Autoxidation of Fe", "type": "biochemical, Vibrio cholerae", "procedure,_shortened": "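Recombinant Vc H-NOX was expressed in E. coli Rosetta 2(DE3)pLysS (heme and δ-aminolevulinic acid supplemented, IPTG, 48 h at 20 °C) and purified on TALON resin. The anaerobic Fe(II) protein was mixed with O2 by stopped-flow in 20 mM HEPES pH 7.3, 50 mM NaCl, 10% glycerol. Spectral changes were followed by diode-array over 65.5 s, and kobs was taken from single-exponential fits under pseudo-first-order conditions.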"}, "[3]": {"conditions": "estimated by computer simulation of A420 time courses"}}, "note": "pKd: −log10 of the molar value. Values joined by “and” are separate entries in the source; they are usually repeats but may differ in a detail not shown here. Equal entries are not always repeated. Where two headings read alike, the source gives them in different places."}
{"molecule": "[C-]#[O+]", "note": "[CO, Carbon monoxide]", "values": [{"measurement": "pKd", "setting": "Ferrous Ns H-NOX; read-out: KD(CO) of ferrous Ns H-NOX", "result": 5.85}, {"measurement": "koff", "setting": "Fe(II) Vc H-NOX [1]; 24 °C", "result": 0.85, "unit": "s⁻¹"}, {"measurement": "pKd", "setting": "Fe(II) Vc H-NOX [1]", "result": 6.11}, {"measurement": "pKd", "setting": "sGC; read-out: affinity of CO for sGC (KD)", "result": 3.59}]}
{"molecule": "c1c[nH]cn1", "note": "[Im, imidazole]", "values": [{"measurement": "pKd", "setting": "Fe(III) Vc H-NOX", "result": 2.38}]}
{"molecule": "O=O", "note": "[O2]", "values": [{"measurement": "autoxidation rate of Fe(II) Ns H-NOX", "setting": "Fe(II) Ns H-NOX", "result": "~ 0.05 hr^−1 and 0.05 hr^−1"}, {"measurement": "second order reaction rate constant (slope of kobs versus [O2])", "setting": "Fe(II) Vc H-NOX [2]; 3 μM Fe(II) Vc H-NOX, 100-600 μM O2, 24 °C, A429", "result": 4.8, "unit": "M⁻¹ s⁻¹"}, {"measurement": "autoxidation rate of Fe(II) Vc H-NOX to ferric state (k4)", "setting": "Fe(II) Vc H-NOX [2]; k4 = slope × KD(O2)", "result": "0.06 s^−1 and ~ 0.06 s^−1"}, {"measurement": "pKd", "setting": "Ferrous Ns H-NOX; read-out: KD for O2 of Ns H-NOX, measured using a high pressure cell", "result": 1.89}]}
{"molecule": "nitric oxide [NO]", "values": [{"measurement": "pKd", "setting": "Ferrous Ns H-NOX; read-out: KD(NO) of ferrous Ns H-NOX", "result": 9.77}, {"measurement": "koff", "setting": "Fe(II) Vc H-NOX [1]; 24 °C", "result": 0.3, "unit": "s⁻¹"}, {"measurement": "pKd", "setting": "Fe(II) Vc H-NOX [1]", "result": 9.57}, {"measurement": "k1 (second NO binding to 6c complex)", "setting": "Fe(II) Vc H-NOX [1]; [3]", "result": "2.5e+07", "unit": "M⁻¹ s⁻¹"}, {"measurement": "k-1 (dissociation of quaternary complex)", "setting": "Fe(II) Vc H-NOX [1]; [3]", "result": 4500, "unit": "s⁻¹"}, {"measurement": "k2 (limiting rate of 5c heme-NO complex formation)", "setting": "Fe(II) Vc H-NOX [1]; excess NO, hyperbolic fit of kobs versus [NO], 24 °C", "result": 720, "unit": "s⁻¹"}, {"measurement": "koff of 5c Vc H-NOX-NO complex, fast phase", "setting": "Fe(II) Vc H-NOX [1]; excess NO, 29% overall reaction", "result": 0.01, "unit": "s⁻¹"}, {"measurement": "koff of 5c Vc H-NOX-NO complex, slow phase", "setting": "Fe(II) Vc H-NOX [1]; excess NO, 71% overall reaction", "result": 0.001, "unit": "s⁻¹"}, {"measurement": "overall conversion rate of 6c to 5c Vc H-NOX-NO complex", "setting": "Fe(II) Vc H-NOX [1]; stoichiometric NO (2.5 μM each), 24 °C, global analysis", "result": "~ 0.01 s^−1"}, {"measurement": "koff of 5c Vc H-NOX-NO complex, fast phase", "setting": "Fe(II) Vc H-NOX [1]; stoichiometric NO, 16% overall reaction", "result": 0.01, "unit": "s⁻¹"}, {"measurement": "koff of 5c Vc H-NOX-NO complex, slow phase", "setting": "Fe(II) Vc H-NOX [1]; stoichiometric NO, 84% overall reaction", "result": 0.001, "unit": "s⁻¹"}, {"measurement": "k-2 (re-association of NO with 5c Vc H-NOX)", "setting": "Fe(II) Vc H-NOX [1]; y-intercept of kobs versus low [NO]", "result": 1.9, "unit": "s⁻¹"}, {"measurement": "pKd", "setting": "sGC; read-out: affinity of NO for sGC (KD)", "result": 7.27}]}
